Reference: ChEMBL document CHEMBL1148785, “Second generation tetrahydroquinoline-based protein farnesyltransferase inhibitors as antimalarials” (J Med Chem, 2007)

How the values were obtained:
[1] = Inhibition of Plasmodium falciparum protein farnesyltransferase by scintillation proximity assay
[2] = test system: Plasmodium falciparum; test: Antimalarial activity against Plasmodium falciparum 3D7; type: functional; settings: read-out: ED50 (the source's name)
How it was run: (§1)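 Asynchronous culture in type A+ erythrocytes at 0.5% parasitemia and 0.5% hematocrit, grown in RPMI-1640 with 20% heat-inactivated human A+ plasma. Compound was serially diluted from a top final 5 µM, with DMSO vehicle as 100% growth. Plates ran 48 h at 37 °C under 5% CO2/5% O2/90% N2, then [3H]-hypoxanthine (0.3 µCi) for 24 h. Filter-harvested counts were corrected for the uninfected-RBC background. ED50 by linear regression; duplicates averaged.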

[3] = test system: Plasmodium falciparum; test: Antimalarial activity against Plasmodium falciparum K1; type: functional; settings: read-out: ED50 (the source's name); how it was run: as §1
[4] = test system: Plasmodium falciparum; test: Inhibition of Plasmodium falciparum protein farnesyltransferase at 50 nM by scintillation proximity assay
[5] = test system: Plasmodium falciparum; test: Inhibition of Plasmodium falciparum protein farnesyltransferase at 5 nM by scintillation proximity assay
[6] = test system: Plasmodium falciparum; test: Inhibition of Plasmodium falciparum protein farnesyltransferase at 0.5 nM by scintillation proximity assay

SMILES	IC50 [1]	EC50 [2]	EC50 [3]	inhibition [4]	inhibition [5]	inhibition [6]	EC50 ([2]; Plasmodium falciparum, 3D7)	EC50 ([3]; Plasmodium falciparum, K1)
COC(=O)N1CCC(CN(C2Cc3cc(C#N)ccc3N(Cc3cncn3C)C2)S(=O)(=O)c2ccccn2)CC1 (stereo not given) [listing 1 of 3 here]	0.0027 µM	0.095 µM	0.075 µM					
Cn1cncc1CN1CC(N(CC2CCN(C(=O)C(C)(C)C)CC2)S(=O)(=O)c2ccccn2)Cc2cc(C#N)ccc21 (stereo not given)	0.0012 µM			99%	17%	76%	0.048 µM	0.075 µM
Cn1cncc1CN1CC(N(CC(=O)NC(C)(C)C)S(=O)(=O)c2ccc(F)cc2)Cc2cc(C#N)ccc21 (stereo not given)	0.042 µM			71%	33%	30%	> 5 µM	5 µM
Cc1cc(C(=O)N(CC(=O)OC(C)(C)C)C2Cc3cc(C#N)ccc3N(Cc3cncn3C)C2)no1 (stereo not given)	> 0.05 µM						> 5 µM	> 5 µM
Cn1cncc1CN1CC(N(CC(=O)NC(C)(C)C)S(=O)(=O)c2c[nH]cn2)Cc2cc(C#N)ccc21 (stereo not given)	0.8 µM			15%	14%	10%	> 5 µM	> 5 µM
Cn1cncc1CN1CC(N(CC2CCN(C(=O)c3ccc(Cl)cc3)CC2)S(=O)(=O)c2ccccn2)Cc2cc(C#N)ccc21 (stereo not given)	0.9 µM			26%	0%	7%	0.46 µM	1.7 µM
Cn1cncc1CN1CC(N(CC2CCN(S(C)(=O)=O)CC2)S(=O)(=O)c2ccccn2)Cc2cc(C#N)ccc21 (stereo not given)	0.0009 µM			99%	45%	93%	0.062 µM	0.05 µM
COC(=O)N1CCC(CN(C2Cc3cc(C#N)ccc3N(Cc3cncn3C)C2)S(=O)(=O)c2ccccn2)CC1 (stereo not given) [listing 2 of 3 here]	0.00058 µM	0.016 µM	0.015 µM					
Cn1cnc(S(=O)(=O)N(Cc2ccsc2)C2Cc3cc(C#N)ccc3N(Cc3cncn3C)C2)c1 (stereo not given)	0.0004 µM			99%			0.012 µM	0.002 µM
Cn1cnc(S(=O)(=O)N(CCCCC(=O)NCCN)C2Cc3cc(C#N)ccc3N(Cc3cncn3C)C2)c1 (stereo not given)	0.0009 µM						0.25 µM	0.13 µM
Cn1cncc1CN1CC(N(CC(=O)OC(C)(C)C)C(=O)c2ccccc2)Cc2cc(C#N)ccc21 (stereo not given)	> 0.05 µM						> 5 µM	> 5 µM
COC(=O)N1CCC(CN(C2Cc3cc(C#N)ccc3N(Cc3cncn3C)C2)S(=O)(=O)c2ccccn2)CC1 (stereo not given) [listing 3 of 3 here]	0.00029 µM	0.011 µM	0.013 µM					
Cn1cnc(C(=O)N(CC(=O)OC(C)(C)C)C2Cc3cc(C#N)ccc3N(Cc3cncn3C)C2)c1 (stereo not given)	> 0.05 µM						> 5 µM	> 5 µM
COC(=O)N1CCC(CN(C2Cc3cc(C#N)ccc3N(Cc3cncn3C)C2)S(=O)(=O)c2cn(C)cn2)CC1 (stereo not given)				97%	95%	54%	0.009 µM	0.0045 µM
Cn1cncc1CN1CC(N(CC2CCN(C(=O)OCC(F)(F)F)CC2)S(=O)(=O)c2ccccn2)Cc2cc(C#N)ccc21 (stereo not given)				91%	47%	91%	0.065 µM	0.075 µM
Cn1cnc(S(=O)(=O)N(CCCN)C2Cc3cc(C#N)ccc3N(Cc3cncn3C)C2)c1 (stereo not given)				60%	5%	5%	> 5 µM	4.6 µM
CCOc1ccccc1CN(C1Cc2cc(C#N)ccc2N(Cc2cncn2C)C1)S(=O)(=O)c1cn(C)cn1 (stereo not given)				11%	5%	1%	2.6 µM	3.6 µM

SMILES	IC50 [1]	EC50 [2]	EC50 [3]	inhibition [4]	inhibition [5]	inhibition [6]	EC50 ([2]; Plasmodium falciparum, 3D7)	EC50 ([3]; Plasmodium falciparum, K1)
Cn1cnc(S(=O)(=O)N(CCOc2cccc3c2OCCO3)C2Cc3cc(C#N)ccc3N(Cc3cncn3C)C2)c1 (stereo not given)				99%	91%	12%	0.355 µM	0.35 µM
CCN(CCCCN(C1Cc2cc(C#N)ccc2N(Cc2cncn2C)C1)S(=O)(=O)c1ccccn1)C(=O)OC(C)(C)C (stereo not given)				92%	52%	6%	1.25 µM	2.6 µM
Cn1cncc1CN1CC(N(CCn2cccn2)S(=O)(=O)c2ccccn2)Cc2cc(C#N)ccc21 (stereo not given)				99%	96%	68%	0.013 µM	0.02 µM
Cn1cnc(S(=O)(=O)N(Cc2ccc3cccnc3c2)C2Cc3cc(C#N)ccc3N(Cc3cncn3C)C2)c1 (stereo not given)				99%	91%	37%	0.21 µM	0.6 µM
COC(=O)N1CCC(CN(C2Cc3cc(C#N)ccc3N(Cc3cncn3C)C2)S(C)(=O)=O)CC1 (stereo not given)				66%	5%	0%	2.7 µM	> 5 µM
CN(C)C(=O)N1CCC(CN(C2Cc3cc(C#N)ccc3N(Cc3cncn3C)C2)S(=O)(=O)c2ccccn2)CC1 (stereo not given)				100%	35%	94%	0.013 µM	0.0115 µM
Cn1cnc(CN2CC(N(CCS(C)(=O)=O)S(=O)(=O)c3cn(C)cn3)Cc3cc(-c4ccccc4)ccc32)c1 (stereo not given)				99%	91%	29%	0.4 µM	0.7 µM
Cc1noc(C)c1CN(C1Cc2cc(C#N)ccc2N(Cc2cncn2C)C1)S(=O)(=O)c1cn(C)cn1 (stereo not given)				100%	98%	46%	0.025 µM	< 0.02 µM
Cn1cnc(S(=O)(=O)N(Cc2cccnc2)C2Cc3cc(C#N)ccc3N(Cc3cncn3C)C2)c1 (stereo not given)				99%	89%	17%	0.07 µM	0.21 µM
Cn1cncc1CN1CC(N(Cc2ccccc2C(F)(F)F)S(=O)(=O)c2ccccn2)Cc2cc(C#N)ccc21 (stereo not given)				91%	38%	0%	0.65 µM	3 µM
Cn1cncc1CN1CC(N(CC2CCN(S(=O)(=O)c3ccccc3)CC2)S(=O)(=O)c2ccccn2)Cc2cc(C#N)ccc21 (stereo not given)				96%	7%	67%	0.275 µM	0.28 µM
C=C(C)CN(C1Cc2cc(-c3ccccc3)ccc2N(Cc2cn(C)cn2)C1)S(=O)(=O)c1cn(C)cn1 (stereo not given)				99%	89%	22%	0.64 µM	0.475 µM
Cn1cncc1CN1CC(N(CC2CCN(C(=O)CNC(=O)OC(C)(C)C)CC2)S(=O)(=O)c2ccccn2)Cc2cc(C#N)ccc21 (stereo not given)				88%	15%	37%	0.75 µM	0.69 µM
COC(=O)N1CCC(CN(C2Cc3cc(C#N)ccc3N(Cc3cncn3C)C2)S(=O)(=O)c2ccc3oc(=O)ccc3c2)CC1 (stereo not given)				68%	21%	2%	> 5 µM	> 5 µM
Cn1cncc1CN1CC(N(CCC2(C)OCC(C)(C)CO2)S(=O)(=O)c2ccccn2)Cc2cc(C#N)ccc21 (stereo not given)				95%	66%	18%	0.44 µM	0.24 µM
Cn1cnc(S(=O)(=O)N(Cc2ccc(C#N)cc2)C2Cc3cc(C#N)ccc3N(Cc3cncn3C)C2)c1 (stereo not given)				96%	90%	54%	0.07 µM	0.055 µM
